We go through one compound from ChEMBL document CHEMBL4706701, “Synthesis and biological activity of selenopsammaplin A and its analogues as antitumor agents with DOT1L inhibitory activity” (Bioorg Med Chem, 2021).

For orientation: pIC50 means −log10 of the IC50, conventionally taken in molar units.

Series [1] deals with MDA-MB-231. Briefly: Down regulation of ZEB1 expression in human MDA-MB-231 cells at 50 to 200 nM measured after 48 hrs by Western blot analysis. It counts as functional, cell-based. The following applies: dose 50-200 nM. The method, boiled down: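 MDA-MB-231 cells exposed to compound for 48 h; lysates in 2× SDS sample buffer with orthovanadate and NaF, protein by BCA. 5–20 μg resolved on 8–15% SDS-PAGE, PVDF, BSA block, probed for E-cadherin, N-cadherin, ZEB1, vimentin; ECL detection, β-actin internal control, band densitometry. Mean ± SD (n = 3), three experiments.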

Series [2] has as its system MDA-MB-231. Briefly: Antimetastatic activity against human MDA-MB-231 cells xenografted in BALB/c nu mouse assessed as down regulation of vimentin expression in tumor tissue at 5 to 15 mg/kg, ip administered thrice per week for 38 days measured 1 week post last dose by H and E staining based immunohistochemical analysis. The format is functional, organism-based. Particulars: dose 5-15 mg/kg, time 45.0 day. The method, boiled down: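 Tumors and lungs from orthotopic MDA-MB-231/Luc nude mice (ip dosing three times weekly, 38 days) fixed in 4% PFA, paraffin-embedded, sectioned, antigen-retrieved. Lungs H&E-stained for metastatic cells; tumor sections immunostained for Ki67, H3K79me2, E-cadherin, vimentin with HRP detection, hematoxylin counterstain, imaged at 200×.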
Background: A xenograft is tissue or cells of one species grown in another, often human tumour cells in immunodeficient mice.

The nature of series [3]: Selectivity ratio of IC50 for human MCF-10A cells to IC50 for human MDA-MB-231 cells. It counts as toxicity. The following applies: MCF-10A cells versus MDA-MB-231 cells, read-out: Ratio IC50.
The test system of series [4] is MDA-MB-231. Briefly: Antitumor activity against human MDA-MB-231 cells xenografted in BALB/c nu mouse assessed as reduction in tumor weight at 5 to 15 mg/kg, ip administered thrice per week for 38 days measured 1 week post last dose. The format is functional, organism-based. The following applies: dose 5-15 mg/kg, time 45.0 day. In outline: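 Female BALB/c-nu mice (5–6 wk) given 1 × 10⁷ luciferase-expressing MDA-MB-231 cells in 50:50 DMEM/Matrigel into the fourth fat pad; randomized after 10 days (six per group). Dosed ip in EtOH/Cremophor/saline (5:5:90) three times weekly for 38 days. Tumor L, W, H measured by caliper, volume = LWH/2; body weight weekly; tumors excised and weighed at termination.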

Series [5] relates to MDA-MB-231. Briefly: Antimigratory activity in human MDA-MB-231 cells assessed as suppression of wound closure after 24 hrs by microscopic analysis. The following applies: dose 50-400 nM. It counts as functional, cell-based. In outline: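 MDA-MB-231 monolayers at 80–90% confluence scratched with a pipette tip, washed with PBS, then kept 24 h in medium with 1% FBS plus compound at various concentrations. Wounds photographed at 0 and 24 h; area measured by image analysis and expressed as wound healing (%) relative to the 0 h area. Mean ± SD (n = 3), three separate experiments.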

Series [6] concerns MDA-MB-231. Briefly: Down regulation of ZEB1 mRNA expression in human MDA-MB-231 cells at 50 to 200 nM measured after 24 hrs by RT-PCR analysis. It counts as functional, cell-based. The following applies: dose 50-200 nM.
Series [7] has as its system MDA-MB-231. Briefly: Up regulation of CDH1 mRNA expression in human MDA-MB-231 cells at 50 to 200 nM measured after 24 hrs by RT-PCR analysis. It counts as functional, cell-based. The following applies: dose 50-200 nM.
Series [8] concerns MDA-MB-231. Briefly: Antitumor activity against human MDA-MB-231 cells xenografted in ip dosed BALB/c nu mouse assessed as down regulation of H3K79me2 expression in tumor tissue administered thrice per week for 38 days measured 1 week post last dose by Western blot analysis. The format is functional, organism-based. The following applies: dose 5-15 mg/kg, time 45.0 day. In outline: (§1)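 Frozen tumor portions from the orthotopic MDA-MB-231 nude mouse study homogenized in complete lysis buffer; protein by Bradford assay. Western blotting for H3K79me2, E-cadherin and vimentin, β-actin internal control, band intensities semi-quantified; three separate experiments.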

Another series concerns A549. Briefly: Cytotoxicity against human A549 cells assessed as reduction in cell viability by SRB assay. It counts as functional, cell-based. In outline:
(§2)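 Cells seeded in 96-well plates and exposed to compounds for the stated times. Zero-day controls were incubated 30 min. Cells were fixed and stained with 0.4% SRB in 1% acetic acid, and bound dye was dissolved in 10 mM Tris (pH 10.0). A515 was read, and IC50 was calculated by non-linear regression.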

The subject of series [9] is MDA-MB-231. Briefly: Antimetastatic activity against human MDA-MB-231 cells xenografted in ip dosed BALB/c nu mouse assessed as up regulation of E-cadherin expression in tumor tissue administered thrice per week for 38 days measured 1 week post last dose by Western blot analysis. The format is functional, organism-based. Particulars: dose 5-15 mg/kg, time 45.0 day. The method, boiled down:
as §1

Series [10] deals with MDA-MB-231. Briefly: Down regulation of CDH2 mRNA expression in human MDA-MB-231 cells at 50 to 200 nM measured after 24 hrs by RT-PCR analysis. The following applies: dose 50-200 nM. It counts as functional, cell-based.
For another series, the system named is SK-HEP1. Briefly: Cytotoxicity against human SK-HEP1 cells assessed as reduction in cell viability by SRB assay. It counts as functional, cell-based. The method, boiled down:
as §2
In general terms: The SRB assay estimates cell density from bound dye.

Series [11] addresses Histone-lysine N-methyltransferase, H3 lysine-79 specific (Homo sapiens) (UniProt Q8TEK3). Briefly: Inhibition of DOT1L in human MDA-MB-231 cells assessed as effect on histone H3 methylation at 50 to 200 nM by Western blot analysis. The format is cell-based. Particulars: dose 50-200 nM. The method, boiled down:
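MDA-MB-231 cell lysates in 2× SDS buffer, protein by BCA; 5–20 μg on 8–15% SDS-PAGE, transferred to PVDF, BSA-blocked and probed with antibodies to H3K4me2, H3K27me2, H3K36me2, H3K79me2 and total histone H3; ECL detection. Mean ± SD (n = 3), three separate experiments.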
(Immunoblotting shows a protein as a band on a membrane.)

A short description of series [12]: Toxicity in human MDA-MB-231 cells xenografted BALB/c nu mouse assessed as change in body weight at 5 to 15 mg/kg, ip administered thrice per week for 38 days measured once per week during compound dosing. It counts as organism-based. The following applies: in vivo, 912 h, dose 5-15 mg/kg, time 38 day. The method, boiled down: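 Female BALB/c-nu mice, 5–6 weeks old, received 1 × 10⁷ luciferase-expressing MDA-MB-231 cells in 50:50 DMEM/Matrigel into the fourth fat pad. At day 10, mice were randomized into groups of six. Dosing was i.p. three times weekly for 38 days, in vehicle EtOH/Cremophor/saline 5:5:90. Body weight was recorded weekly, and toxicity was judged by lethality and weight loss.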

Series [13] in a line: Selectivity ratio of IC50 for human MCF-10A cells to IC50 for human SK-HEP1 cells. In outline: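 Cytotoxicity by SRB assay: cells seeded in 96-well plates and treated with compounds; fixed, stained with 0.4% SRB in 1% acetic acid, dye dissolved in 10 mM Tris (pH 10.0), absorbance read at 515 nm. IC50 by non-linear regression, means of at least three experiments; ratio of MCF10A IC50 to cancer-line IC50.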

The target of series [14] is Histone-lysine N-methyltransferase, H3 lysine-79 specific (Homo sapiens) (UniProt Q8TEK3). Briefly: Inhibition of human N-terminal GST-tagged DOT1L (2 to 416 residues) expressed in Escherichia coli at 200 nM using DOT1L substrate measured after 2 hrs in presence of SAM by ELISA. In outline:
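Cell-free DOT1L enzyme activity assay using 500 ng DOT1L per well. Compound was incubated 2 h before read-out. EPZ-5676 (100 nM) was the positive control. Mean ± SD (n = 3), representative of three separate experiments.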

Another series relates to MCF-10A. Briefly: Cytotoxicity against human MCF-10A cells assessed as reduction in cell viability by SRB assay. It counts as cell-based. In outline:
as §2

pIC50: −log10 of the molar value. Activity calls are given as the source filed them. The rule behind the calls is not given here.

Sequence of Histone-lysine N-methyltransferase, H3 lysine-79 specific (Homo sapiens) (Q8TEK3 whole entry, looked up, the tested form may be a part): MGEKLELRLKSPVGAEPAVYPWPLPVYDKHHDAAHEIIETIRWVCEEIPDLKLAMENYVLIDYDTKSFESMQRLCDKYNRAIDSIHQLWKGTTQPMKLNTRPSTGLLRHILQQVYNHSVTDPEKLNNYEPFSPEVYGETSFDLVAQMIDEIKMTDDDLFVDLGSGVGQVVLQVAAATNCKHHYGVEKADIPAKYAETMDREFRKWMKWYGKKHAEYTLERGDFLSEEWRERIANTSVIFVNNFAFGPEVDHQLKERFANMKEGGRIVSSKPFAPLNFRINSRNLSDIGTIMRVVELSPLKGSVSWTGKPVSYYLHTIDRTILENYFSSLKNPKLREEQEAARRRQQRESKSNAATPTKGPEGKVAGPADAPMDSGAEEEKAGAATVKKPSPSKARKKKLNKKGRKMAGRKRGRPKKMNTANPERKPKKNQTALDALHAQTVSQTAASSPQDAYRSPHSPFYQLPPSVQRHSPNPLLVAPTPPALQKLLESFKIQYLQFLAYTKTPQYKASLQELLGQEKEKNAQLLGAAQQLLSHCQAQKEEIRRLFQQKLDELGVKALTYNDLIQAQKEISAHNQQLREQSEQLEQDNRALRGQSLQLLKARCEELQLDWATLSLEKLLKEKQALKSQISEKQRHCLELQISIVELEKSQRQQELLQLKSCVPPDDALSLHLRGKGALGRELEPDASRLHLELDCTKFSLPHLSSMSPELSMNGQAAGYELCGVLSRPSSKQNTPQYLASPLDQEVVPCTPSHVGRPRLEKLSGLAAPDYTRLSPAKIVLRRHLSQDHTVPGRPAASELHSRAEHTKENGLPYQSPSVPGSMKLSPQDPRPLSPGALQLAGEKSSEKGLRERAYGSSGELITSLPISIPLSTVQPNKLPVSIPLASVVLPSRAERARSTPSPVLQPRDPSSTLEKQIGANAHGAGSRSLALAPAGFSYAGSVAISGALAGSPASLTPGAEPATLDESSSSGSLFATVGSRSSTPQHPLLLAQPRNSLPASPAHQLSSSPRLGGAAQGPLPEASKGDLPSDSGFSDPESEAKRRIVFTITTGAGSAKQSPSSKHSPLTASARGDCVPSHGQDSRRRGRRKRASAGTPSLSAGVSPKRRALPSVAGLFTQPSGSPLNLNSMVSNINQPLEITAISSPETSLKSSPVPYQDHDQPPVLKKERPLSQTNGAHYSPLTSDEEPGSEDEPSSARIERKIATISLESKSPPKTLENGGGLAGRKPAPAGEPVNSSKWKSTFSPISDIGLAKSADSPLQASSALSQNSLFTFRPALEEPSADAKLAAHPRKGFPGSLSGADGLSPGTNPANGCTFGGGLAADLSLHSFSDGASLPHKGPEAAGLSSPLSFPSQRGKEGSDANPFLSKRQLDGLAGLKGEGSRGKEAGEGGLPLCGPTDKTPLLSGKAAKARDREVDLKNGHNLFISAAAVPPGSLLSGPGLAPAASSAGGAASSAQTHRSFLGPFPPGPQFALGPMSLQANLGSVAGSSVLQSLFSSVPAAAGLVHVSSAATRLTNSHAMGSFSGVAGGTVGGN

For the compound `O=C(NCC[Se][Se]CCNC(=O)/C(Cc1ccccc1)=N/O)/C(Cc1ccccc1)=N/O`, the outcome in the series on MDA-MB-231 [1], with MDA-MB-231 [2], in the series with MDA-MB-231 [4], in the series on MDA-MB-231 [6], in the series with MDA-MB-231 [7] and in the series on MDA-MB-231 [10] was Active. The selectivity ratio in [3] was > 100. In addition, the Activity result in the series with MDA-MB-231 [5] is “Dose-dependent effect”; with MDA-MB-231 [8], “Dose-dependent effect”; in the series on MDA-MB-231 [9], “Dose-dependent effect”; in series [12] it was “Non-Toxic”. In addition, the negative-log IC50 (pIC50) with A549 was 7.10; in the series on SK-HEP1, 6.92; in the series with MCF-10A it was 4.74. Also, the inhibition result in [11] and in series [14] was “Active” in each case. Moreover, the “Ratio IC50” value in series [13] was >100.
